Values joined by “and” are separate entries in the source; they are usually repeats but may differ in a detail not shown here. Equal values may be shown once. Read-outs that look alike come from different tables or passages of the source.
Experiments:
[1] = human; ref Tong et al., 2010; cited from earlier work
[2] = ref Inghardt et al., 2022; cited from earlier work
[3] = Dog 3-month repeated-dose GLP toxicity study; conditions: both, in vivo, po, 100 mg/kg/day
[4] = rats; ref Inghardt et al., 2022; cited from earlier work
[5] = Fraction unbound in plasma, equilibrium dialysis; type: in vitro ADME; conditions: rat plasma, 10 µmol/L, 37°C, 16 h, mean ± S.D., n = 3
Procedure, shortened: (§1)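 Equilibrium dialysis used frozen pooled plasma (n>3 donors, K2-EDTA): human (mixed sex), rat (male Han Wistar), dog (male beagle). Plasma spiked with test compound at 0.1, 1.0 or 10 was dialysed against phosphate buffer pH 7.4 for 16 h at 37°C, in triplicate. Calibration standards were made in spiked plasma. fu = buffer concentration / plasma concentration. Recovery = total compound found after dialysis / total added.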

[6] = Human MAD study, plasma AUC0-24h pools, metabolite concentrations; type: in vivo; conditions: human AUC0-24h plasma pool
Procedure, shortened: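 Plasma came from healthy male volunteers given unlabelled test compound once daily in a phase I multiple-ascending-dose study. Groups: 5 mg (day 10, n = 8), 10 mg (day 14, n = 8), 15 mg (day 10, n = 7). Samples were pooled time-proportionally across participants into one AUC0-24h pool per dose, protein-precipitated and run by LC-HRMS. DRE = summed concentrations of parent plus quantified metabolites.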

[7] = Fraction unbound in plasma, equilibrium dialysis; type: in vitro ADME; conditions: dog plasma, 10 µmol/L, 37°C, 16 h, mean ± S.D., n = 3
Procedure, shortened: as §1

[8] = Fraction unbound in plasma, equilibrium dialysis; type: in vitro ADME; conditions: human plasma, 1 µmol/L, 37°C, 16 h, mean ± S.D., n = 3
Procedure, shortened: as §1

MPO = conditions: read-out: potency toward MPO (IC50); in vitro; ref Inghardt et al., 2022; cited from earlier work
[9] = dogs; ref Inghardt et al., 2022; cited from earlier work
[10] = type: in vivo, rat; conditions: for Total % of dose (total radioactivity in sample), feces / Total % of dose (total radioactivity in sample), urine / percentage of dose in feces / percentage of dose in urine: 0-48 h pool; for percentage of dose in feces / percentage of dose in urine: single oral 40 mg/kg; for concentration at 1 h / concentration at 3 h / concentration at 8 h: Han Wistar, rat, plasma, po; for administered dose recovered in feces (mean) / urinary excretion of administered dose (mean): intact male and female rats
[11] = Mouse 28-day repeat dose, plasma metabolite profiling; type: in vivo; conditions: mouse plasma AUC0-24h pool
[12] = Rat 3-month repeated-dose GLP toxicity study; conditions: both, SD, in vivo, po, 125 mg/kg/day
[13] = BDC male rats, oral, 0-24 h pool
[14] = female intact rats, oral 40 mg/kg
[15] = female intact rats, oral 40 mg/kg, 40 mg/kg
[16] = male intact rats, oral 40 mg/kg, 40 mg/kg
[17] = male intact rats, oral 40 mg/kg, listed as [^14C]AZD4831, 40 mg/kg

For `c1cc2c3c(c1)[C@H]1CCC[C@H]1CN3CCNC2` [vabicaserin], the “exposure of the carbamoyl glucuronide metabolite relative to parent” value [1] is given as 60 fold.

For `C[C@@H](N)c1cc(Cl)ccc1Cn1c(=S)[nH]c(=O)c2[nH]ccc21` [AZD4831, (R)-1-(2-(1-aminoethyl)-4-chlorobenzyl)-2-thioxo-2,3-dihydro-1H-pyrrolo[3,2-d]pyrimidin-4(5H)-one], the permeability [2] is given as “high permeability”, the NOAEL at 3 month [3] is given as 100 mg/kg/day and the bioavailability [4] is given as “good bioavailability”. For the same compound, the clearance [4] was “moderate clearance”, the “percentage free drug in plasma” value [5] was 22.0 ± 0.49% and the plasma concentration ([6]; 5 mg once daily) was 0.028 µM. For the same compound, the plasma concentration ([6]; 10 mg once daily) was 0.053 µM, the plasma concentration ([6]; 15 mg once daily) was 0.086 µM and the “percentage free drug in plasma” value [7] was 31.9 ± 0.50%. The “percentage free drug in plasma” value [8] was 36.1 ± 1.0%, the IC50 (MPO) was 1.5 nM and the bioavailability [9] was “good bioavailability”. For the same compound, the clearance [9] was “moderate clearance”, the “dose fraction excreted in bile within 0-24 hours” value ([10]; BDC female rats, oral 40 mg/kg) was 10% and the “percent of administered dose in bile” value ([10]; BDC female rats, oral, 0-24 h pool) was 0.2%. The “dose fraction excreted in bile within 0-24 hours” value ([10]; BDC male rats, oral 40 mg/kg) was 21%, the “percent of administered dose in bile” value [10, 13] was under 0.1% and the “percent of dose in feces” value [10, 13] was 20%. For the same compound, the “percent of dose in urine” value [10, 13] was 26%, the “Sum % of dose (integrated radioactive peaks), feces” value [10, 14] was 35.5 % of dose and the “Sum % of dose (integrated radioactive peaks), urine” value [10, 14] was 31.3 % of dose. For the same compound, the “Total % of dose (total radioactivity in sample), feces” value (from here on “Total % of dose … feces”) [10, 15] was 43 % of dose, the “Total % of dose (total radioactivity in sample), urine” value (from here on “Total % of dose … urine”) [10, 15] was 34 % of dose and the “Total % of dose … urine” value ([10]; female intact rats, oral 40 mg/kg, listed as [^14C]AZD4831, 40 mg/kg) was 34.4 % of dose. For the same compound, the “percentage of dose in feces” value ([10]; female intact rats, 40 mg/kg) was 31 % of dose and 30.7 % of dose, the “percentage of dose in urine” value ([10]; female intact rats, 40 mg/kg) was 30 % of dose and 30.3 % of dose and the “Sum µmol equiv/L (integrated radioactive peaks) in plasma” value (from here on “Sum µmol equiv/L”) ([10]; female rats, 1 h) was 10.4 µmol equiv/L. For the same compound, the “Total µmol equiv/L (total radioactivity) in plasma” value (“Total µmol equiv/L” for short) ([10]; female rats, 1 h, oral) was 12.5 µmol equiv/L, the “% of total radioactivity in plasma” value ([10]; female rats, 1 h, oral 40 mg/kg) was 72.8 % of total and the “Sum µmol equiv/L” value ([10]; female rats, 3 h) was 13.8 µmol equiv/L. For the same compound, the “Total µmol equiv/L” value ([10]; female rats, 3 h, oral) was 15.9 µmol equiv/L, the “% of total radioactivity in plasma” value ([10]; female rats, 3 h, oral 40 mg/kg) was 77.5 % of total and the “Sum µmol equiv/L” value ([10]; female rats, 8 h) was 11.7 µmol equiv/L. The “Total µmol equiv/L” value ([10]; female rats, 8 h, oral) was 13.4 µmol equiv/L, the “% of total radioactivity in plasma” value ([10]; female rats, 8 h, oral 40 mg/kg) was 82.1 % of total and the concentration at 1 h ([10]; female, 40 mg/kg) was 9.1 µM. For the same compound, the concentration at 3 h ([10]; female, 40 mg/kg) was 12.3 µM, the concentration at 8 h ([10]; female, 40 mg/kg) was 11 µM and the “administered dose recovered in feces (mean)” value ([10]; intravenous) was 46.9%. The “urinary excretion of administered dose (mean)” value ([10]; intravenous) was 37.7%, the “administered dose recovered in feces (mean)” value ([10]; oral) was 51.9% and the “urinary excretion of administered dose (mean)” value ([10]; oral) was 32.0%. The “Sum % of dose (integrated radioactive peaks), feces” value ([10]; male intact rats, oral 40 mg/kg) was 45.9 % of dose, the “Total % of dose … feces” value [10, 16] was 59 % of dose and the “Total % of dose … urine” value [10, 16] was 28 % of dose. For the same compound, the “Total % of dose … feces” value [10, 17] was 58.7 % of dose, the “Total % of dose … urine” value [10, 17] was 28.2 % of dose and the “percentage of dose in feces” value ([10]; male intact rats, 40 mg/kg) was 40 % of dose and 39.6 % of dose. The “percentage of dose in urine” value ([10]; male intact rats, 40 mg/kg) was 20 % of dose and 20.3 % of dose, the “Sum µmol equiv/L” value ([10]; male rats, 1 h) was 20.3 µmol equiv/L and the “Total µmol equiv/L” value ([10]; male rats, 1 h, oral) was 23.4 µmol equiv/L. For the same compound, the “% of total radioactivity in plasma” value ([10]; male rats, 1 h, oral 40 mg/kg) was 78.2 % of total, the “Sum µmol equiv/L” value ([10]; male rats, 3 h) was 13.6 µmol equiv/L and the “Total µmol equiv/L” value ([10]; male rats, 3 h, oral) was 17.1 µmol equiv/L. The “% of total radioactivity in plasma” value ([10]; male rats, 3 h, oral 40 mg/kg) was 66.8 % of total, the “Sum µmol equiv/L” value ([10]; male rats, 8 h) was 13.7 µmol equiv/L and the “Total µmol equiv/L” value ([10]; male rats, 8 h, oral) was 16.9 µmol equiv/L. The “% of total radioactivity in plasma” value ([10]; male rats, 8 h, oral 40 mg/kg) was 70.9 % of total, the concentration at 1 h ([10]; male, 40 mg/kg) was 18.3 µM and the concentration at 3 h ([10]; male, 40 mg/kg) was 11.4 µM. For the same compound, the concentration at 8 h ([10]; male, 40 mg/kg) was 12 µM, the “radioactivity recovered in bile (mean)” value ([10]; orally dosed BDC female rats) was 10.4% and the “radioactivity recovered in feces (mean)” value ([10]; orally dosed BDC female rats) was 23.2%. For the same compound, the “radioactivity recovered in urine (mean)” value ([10]; orally dosed BDC female rats) was 54.7%, the “radioactivity recovered in bile (mean)” value ([10]; orally dosed BDC male rats) was 21.4% and the “radioactivity recovered in feces (mean)” value ([10]; orally dosed BDC male rats) was 27.5%. For the same compound, the “radioactivity recovered in urine (mean)” value ([10]; orally dosed BDC male rats) was 37.3%, the “share of radioactivity (integrated radiochromatographic peaks) in plasma” value ([10]; rats, oral 40 mg/kg, all time points (1, 3, 8 h)) was over 67% and the “Drug-Related Exposure (%)” value ([11]; day 28, Female (125 mg/kg)) was 76%. The “Drug-Related Exposure (%)” value ([11]; day 28, Female (250 mg/kg)) was 74%, the “Drug-Related Exposure (%)” value ([11]; day 28, Female (500 mg/kg)) was 57% and the “Drug-Related Exposure (%)” value ([11]; day 28, Male (125 mg/kg)) was 78%. The NOAEL at 3 month [12] was 125 mg/kg/day.
